Measured values from ChEMBL document CHEMBL1817593, “C5'-Alkyl Substitution Effects on Digitoxigenin α-l-Glycoside Cancer Cytotoxicity” (ACS Med Chem Lett, 2011).

Legend:
Format in all cases: functional
[1] = tested on: PC-3; test: Cytotoxicity against human PC3 cells after 48 hrs by sulforhodamine B assay; conditions: PC-3, 48 h
[2] = tested on: Hs-578T; test: Cytotoxicity against human Hs578T cells after 48 hrs by sulforhodamine B assay
[3] = tested on: SF-295; test: Cytotoxicity against human SF295 cells after 48 hrs by sulforhodamine B assay; conditions: SF-295, 48 h
[4] = tested on: NCI-H522; test: Cytotoxicity against human NCI-H522 cells after 48 hrs by sulforhodamine B assay; conditions: NCI-H522, 48 h
[5] = tested on: SNB-19; test: Cytotoxicity against human SNB19 cells after 48 hrs by sulforhodamine B assay; conditions: SNB-19, 48 h
[6] = tested on: U-251; test: Cytotoxicity against human U251 cells after 48 hrs by sulforhodamine B assay; conditions: U-251, 48 h
[7] = tested on: HCC 2998; test: Cytotoxicity against human HCC2998 cells after 48 hrs by sulforhodamine B assay; conditions: HCC 2998, 48 h
[8] = tested on: NCI-H460; test: Cytotoxicity against human NCI-H460 cells assessed as cell death in serum free medium at 500 nM after 12 hrs by Hoechst 33342/propidium iodide staining based fluorescence microscopy
In short: (§1)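 NCI-H460 human lung cancer cells exposed 12 h to 10 nM–10 μM drug, including a 50 nM single-concentration test. Nuclei were stained with Hoechst 33342 and necrotic cells with propidium iodide. Apoptotic cells were scored by condensed or fragmented blue nuclei and necrotic cells by red PI staining. Total cell death (apoptosis plus necrosis) was recorded; N = 6.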

[9] = tested on: NCI-H460; test: Cytotoxicity against human NCI-H460 cells assessed as cell death in serum free medium at 50 nM after 12 hrs by Hoechst 33342/propidium iodide staining based fluorescence microscopy; in short: as §1
[10] = tested on: NCI-H460; test: Cytotoxicity against human NCI-H460 cells assessed as cell viability at 50 nM after 48 hrs by MTT assay; conditions: NCI-H460, 48 h, read-out: Activity
In short: (§2)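 Viability of NCI-H460 cells was measured by MTT (mitochondrial enzymatic activity) after 48 h exposure, within a dose series spanning 1 nM–10 μM. N = 9, analysed by two-way ANOVA.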

[11] = tested on: UO-31; test: Cytotoxicity against human UO31 cells after 48 hrs by sulforhodamine B assay; conditions: UO-31, 48 h
[12] = tested on: DU-145; test: Cytotoxicity against human DU145 cells after 48 hrs by sulforhodamine B assay; conditions: DU-145, 48 h
[13] = tested on: CAKI-1; test: Cytotoxicity against human Caki1 cells after 48 hrs by sulforhodamine B assay; conditions: CAKI-1, 48 h
[14] = tested on: HOP-92; test: Cytotoxicity against human HOP92 cells after 48 hrs by sulforhodamine B assay; conditions: HOP-92, 48 h
[15] = tested on: SNB-75; test: Cytotoxicity against human SNB75 cells after 48 hrs by sulforhodamine B assay; conditions: SNB-75, 48 h
[16] = tested on: SF-268; test: Cytotoxicity against human SF268 cells after 48 hrs by sulforhodamine B assay; conditions: SF-268, 48 h
[17] = tested on: NCI-H460; test: Cytotoxicity against human NCI-H460 cells assessed as cell viability at 1 nM after 48 hrs by MTT assay; conditions: NCI-H460, 48 h, read-out: Activity; in short: as §2
[18] = tested on: NCI-H460; test: Cytotoxicity against human NCI-H460 cells assessed as cell viability at 500 nM after 48 hrs by MTT assay; conditions: NCI-H460, 48 h, read-out: Activity; in short: as §2
[19] = tested on: NCI-H460; test: Cytotoxicity against human NCI-H460 cells assessed as cell death in serum free medium at 1000 nM after 12 hrs by Hoechst 33342/propidium iodide staining based fluorescence microscopy; in short: as §1
[20] = tested on: NCI-H460; test: Cytotoxicity against human NCI-H460 cells assessed as cell viability at 100 nM after 48 hrs by MTT assay; conditions: NCI-H460, 48 h, read-out: Activity; in short: as §2
[21] = tested on: NCI-H23; test: Cytotoxicity against human NCI-H23 cells after 48 hrs by sulforhodamine B assay; conditions: NCI-H23, 48 h
[22] = tested on: BT-549; test: Cytotoxicity against human BT549 cells after 48 hrs by sulforhodamine B assay; conditions: BT-549, 48 h
[23] = tested on: MDA-MB-231; test: Cytotoxicity against human MDA-MB-231 cells after 48 hrs by sulforhodamine B assay; conditions: MDA-MB-231, 48 h
[24] = tested on: SN12C; test: Cytotoxicity against human SN12C cells after 48 hrs by sulforhodamine B assay
[25] = tested on: NCI-H460; test: Cytotoxicity against human NCI-H460 cells assessed as cell viability after 48 hrs by MTT assay; conditions: NCI-H460, 48 h
In short: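 NCI-H460 cells were exposed to drug for 48 h, and viability was read by MTT as mitochondrial enzymatic activity. GI50 was derived from dose-response curves (1 nM–10 μM). Values are from three independent experiments with duplicate determinations, given with standard error of the mean.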

[26] = tested on: MDA-MB-435; test: Cytotoxicity against human MDA-MB-435 melanoma cells after 48 hrs by sulforhodamine B assay; conditions: MDA-MB-435, 48 h
[27] = tested on: NCI-H460; test: Induction of apoptosis in human NCI-H460 cells in serum free medium at 50 nM after 12 hrs by Hoechst 33342/propidium iodide staining based fluorescence microscopy
In short: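 NCI-H460 cells exposed to a single 50 nM concentration for 12 h. Cells stained with Hoechst 33342 and propidium iodide. Blue cells with condensed or fragmented nuclei were scored as apoptotic and red, ruptured cells as necrotic. Result given as % apoptotic cell death; N = 6, one-way ANOVA.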

[28] = tested on: SW-620; test: Cytotoxicity against human SW620 cells after 48 hrs by sulforhodamine B assay; conditions: SW-620, 48 h
[29] = tested on: M14; test: Cytotoxicity against human M14 cells after 48 hrs by sulforhodamine B assay; conditions: M14, 48 h
[30] = tested on: MCF7; test: Cytotoxicity against human MCF7 cells after 48 hrs by sulforhodamine B assay; conditions: MCF7, 48 h
[31] = tested on: NCI-H460; test: Cytotoxicity against human NCI-H460 cells assessed as cell death in serum free medium at 75 nM after 12 hrs by Hoechst 33342/propidium iodide staining based fluorescence microscopy; in short: as §1
[32] = tested on: COLO 205; test: Cytotoxicity against human COLO205 cells after 48 hrs by sulforhodamine B assay; conditions: COLO 205, 48 h
[33] = tested on: NCI-H460; test: Cytotoxicity against human NCI-H460 cells assessed as cell death in serum free medium at 10 nM after 12 hrs by Hoechst 33342/propidium iodide staining based fluorescence microscopy; in short: as §1
[34] = tested on: 786-0; test: Cytotoxicity against human 786-0 cells after 48 hrs by sulforhodamine B assay; conditions: 786-0, 48 h
[35] = tested on: EKVX; test: Cytotoxicity against human EKVX cells after 48 hrs by sulforhodamine B assay
[36] = tested on: K562; test: Cytotoxicity against human K562 cells after 48 hrs by sulforhodamine B assay; conditions: K562, 48 h
[37] = tested on: KM12; test: Cytotoxicity against human KM12 cells after 48 hrs by sulforhodamine B assay; conditions: KM12, 48 h
[38] = tested on: MDA-MB-435; test: Cytotoxicity against human MDA-MB-435 breast cancer cells after 48 hrs by sulforhodamine B assay; conditions: MDA-MB-435, 48 h
[39] = tested on: ACHN; test: Cytotoxicity against human ACHN cells after 48 hrs by sulforhodamine B assay

| Structure (SMILES) | GI50 [1] [nM] | GI50 [2] [nM] | GI50 [3] [nM] | GI50 [4] [nM] | GI50 [5] [nM] | GI50 [6] [nM] | GI50 [7] [nM] | Activity [8] [%] | Activity [9] [%] | viability at 0.05 µM [10] [%] | GI50 [11] [nM] | GI50 [12] [nM] | GI50 [13] [nM] | GI50 [14] [nM] | GI50 [15] [nM] | GI50 [16] [nM] | viability at 0.001 µM [17] [%] | viability at 0.5 µM [18] [%] | Activity [19] [%] | viability at 0.1 µM [20] [%] | other results |
| --- | --- | --- | --- | --- | --- | --- | --- | --- | --- | --- | --- | --- | --- | --- | --- | --- | --- | --- | --- | --- | --- |
| CC(C)[C@@H]1O[C@@H](O[C@H]2CC[C@@]3(C)[C@H](CC[C@@H]4[C@@H]3CC[C@]3(C)[C@@H](C5=CC(=O)OC5)CC[C@]43O)C2)CC[C@H]1O | 61.9 | 13.6 | 28.6 | 26 | 185 | 82.9 | 243 | 50.85 | 14.48 | 22.2 | 23.4 | 19.5 | 20.8 | 79.8 | 92.6 | 26.3 | 81.1 | 6.35 | 90.66 | 12.4 | GI50 [21]: 29.4 nM; GI50 [22]: 20.7 nM; GI50 [23]: 259 nM; GI50 [24]: 23.7 nM; GI50 [25]: 7.66 nM; GI50 [26]: 82.8 nM; Activity [27]: 11.993%; GI50 [28]: 42.8 nM; GI50 [29]: 93.4 nM; GI50 [30]: 161 nM; Activity [31]: 16.05%; GI50 [32]: 207 nM; Activity [33]: 9.96%; GI50 [34]: 26.8 nM; GI50 [35]: 31.9 nM; GI50 [36]: 47 nM; GI50 [37]: 152 nM; GI50 [38]: 150 nM; GI50 [39]: 17 nM |
| CC(C)C[C@@H]1O[C@@H](O[C@H]2CC[C@@]3(C)[C@H](CC[C@@H]4[C@@H]3CC[C@]3(C)[C@@H](C5=CC(=O)OC5)CC[C@]43O)C2)CC[C@H]1O | 46.3 | 7.5 | 24.9 | 23.6 | 58.9 | 39.7 | 204 | 62.18 | 13.06 | 25.1 | 27.7 | 16.6 | 24.4 | 74.2 | 85.3 | 26.3 | 81.8 | 4.88 | 94.8 | 18.5 | GI50 [21]: 25.7 nM; GI50 [22]: 22.5 nM; GI50 [23]: 225 nM; GI50 [24]: 23.7 nM; GI50 [25]: 8.27 nM; GI50 [26]: 35.1 nM; Activity [27]: 9.2821%; GI50 [28]: 32 nM; GI50 [29]: 67.2 nM; GI50 [30]: 52.8 nM; Activity [31]: 15%; GI50 [32]: 170 nM; Activity [33]: 10.03%; GI50 [34]: 23.3 nM; GI50 [35]: 31.7 nM; GI50 [36]: 26.9 nM; GI50 [37]: 55.9 nM; GI50 [38]: 149 nM; GI50 [39]: 12.2 nM |
